Measurements taken from ChEMBL document CHEMBL1142933, “Rational design of novel, potent small molecule pan-selectin antagonists” (J Med Chem, 2007).

What was measured:
[1] = target: T1, E-selectin (Homo sapiens) (UniProt P16581); test: Inhibition of human E-selectin after 2 hrs at 100 uM
T1 sequence (whole entry): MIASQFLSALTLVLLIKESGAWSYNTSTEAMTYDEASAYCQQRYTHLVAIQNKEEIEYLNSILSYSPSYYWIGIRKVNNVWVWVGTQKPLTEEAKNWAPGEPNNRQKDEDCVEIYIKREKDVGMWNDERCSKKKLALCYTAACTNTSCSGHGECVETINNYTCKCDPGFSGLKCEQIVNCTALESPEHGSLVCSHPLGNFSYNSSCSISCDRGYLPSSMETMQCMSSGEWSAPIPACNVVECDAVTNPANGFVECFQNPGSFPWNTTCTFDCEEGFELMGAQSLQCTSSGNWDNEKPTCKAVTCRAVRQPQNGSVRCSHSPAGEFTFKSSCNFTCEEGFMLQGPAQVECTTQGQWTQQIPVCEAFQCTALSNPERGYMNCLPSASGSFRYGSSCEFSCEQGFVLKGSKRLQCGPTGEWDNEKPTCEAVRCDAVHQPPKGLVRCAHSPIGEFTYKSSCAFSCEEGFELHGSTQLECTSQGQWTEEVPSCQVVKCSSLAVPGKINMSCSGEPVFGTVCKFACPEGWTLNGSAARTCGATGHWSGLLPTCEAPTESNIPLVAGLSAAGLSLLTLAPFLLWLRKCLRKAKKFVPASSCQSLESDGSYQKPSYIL
Procedure, shortened: (§1)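 Human E-, P- or L-selectin/Fc chimera (0.61 nM) captured on anti-Fc-coated wells, then incubated 2 h at 37 °C with peroxidase-streptavidin-complexed sLeX-tyrosine sulfate polyacrylamide ligand plus compound at 100 µM in HEPES buffer pH 7.4 with CaCl2, 1% DMSO. Bound ligand measured by TMB, OD 450 vs 620 nm; % inhibition reported.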

[2] = target: T2, L-selectin (Homo sapiens) (UniProt P14151); test: Inhibition of human L-selectin after 2 hrs at 100 uM; procedure, shortened: as §1
T2 sequence (whole entry): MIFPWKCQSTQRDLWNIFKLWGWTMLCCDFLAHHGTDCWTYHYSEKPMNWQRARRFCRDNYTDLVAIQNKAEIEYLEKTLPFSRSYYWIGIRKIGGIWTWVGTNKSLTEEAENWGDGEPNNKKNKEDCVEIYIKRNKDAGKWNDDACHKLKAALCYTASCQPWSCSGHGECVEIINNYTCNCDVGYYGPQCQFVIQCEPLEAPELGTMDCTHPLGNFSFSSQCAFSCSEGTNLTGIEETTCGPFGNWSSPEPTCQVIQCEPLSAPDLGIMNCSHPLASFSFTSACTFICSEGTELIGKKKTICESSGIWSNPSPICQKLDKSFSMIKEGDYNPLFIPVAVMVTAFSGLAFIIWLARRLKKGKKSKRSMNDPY

[3] = target: T3, P-selectin (Homo sapiens) (UniProt P16109); test: Inhibition of human P-selectin after 2 hrs at 100 uM; procedure, shortened: as §1
T3 sequence (whole entry): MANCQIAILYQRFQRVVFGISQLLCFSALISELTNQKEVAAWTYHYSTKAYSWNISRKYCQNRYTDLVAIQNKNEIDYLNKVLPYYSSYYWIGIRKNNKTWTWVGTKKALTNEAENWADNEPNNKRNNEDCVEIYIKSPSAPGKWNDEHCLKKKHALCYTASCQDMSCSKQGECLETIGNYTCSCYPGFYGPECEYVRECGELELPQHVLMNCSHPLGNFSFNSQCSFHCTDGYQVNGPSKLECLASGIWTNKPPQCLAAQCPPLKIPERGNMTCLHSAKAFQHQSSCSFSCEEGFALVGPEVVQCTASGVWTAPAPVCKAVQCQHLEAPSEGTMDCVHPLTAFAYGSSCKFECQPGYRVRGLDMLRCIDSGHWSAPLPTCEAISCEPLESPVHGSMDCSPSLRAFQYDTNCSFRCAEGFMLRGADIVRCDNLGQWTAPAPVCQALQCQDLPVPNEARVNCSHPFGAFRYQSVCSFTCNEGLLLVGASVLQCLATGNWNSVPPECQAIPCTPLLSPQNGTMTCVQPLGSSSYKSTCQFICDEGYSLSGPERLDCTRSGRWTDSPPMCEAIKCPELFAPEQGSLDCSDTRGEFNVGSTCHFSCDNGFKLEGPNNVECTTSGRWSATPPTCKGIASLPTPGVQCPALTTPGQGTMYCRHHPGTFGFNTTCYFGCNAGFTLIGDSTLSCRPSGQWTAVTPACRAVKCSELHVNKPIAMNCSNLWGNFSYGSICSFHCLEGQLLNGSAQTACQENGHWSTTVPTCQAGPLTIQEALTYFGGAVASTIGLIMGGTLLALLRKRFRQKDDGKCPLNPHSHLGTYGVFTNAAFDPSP

[4] = system: HL-60; test: Inhibition of attachment of HL60 cells to E-selectin at 109 uM after 5 mins; assay type: functional; details: Homo sapiens, HL-60, 5 min
Procedure, shortened: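 Dishes coated with E- or P-selectin/Fc chimera, blocked with BSA, mounted in a parallel flow chamber run recirculating; HL-60 cells at 2.4 million/mL final. Cells attached after 5 min continuous flow at calculated shear 1 dyn/cm², with 109 µM compound or DMSO vehicle, counted in five low power fields. Mean inhibition as % of vehicle control from mean cells/field of at least two independent experiments.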

[5] = system: HL-60; test: Inhibition of attachment of HL60 cells to P-selectin at 109 uM after 5 mins; assay type: functional; details: Homo sapiens, HL-60, 5 min
Procedure, shortened: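 Dishes coated with E- or P-selectin/Fc chimera, blocked with BSA, mounted in a parallel flow chamber run recirculating; HL-60 cells at 2.4 million/mL final. Mean inhibition as % of vehicle control from mean cells/field of at least two independent experiments.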

Structure (SMILES)	inhibition [1] [%]	inhibition [2] [%]	inhibition [3] [%]	inhibition at 109 µM [4] [%]	inhibition at 109 µM [5] [%]
O=c1c(O)cccc2cc(O)c(O)c(O)c12	3.1	83.6	77		
O=C(O)c1ccc(O)c(O)c1	19.5	1.3			
Oc1cccc(O)c1O [PYROGALLOL]	8.3	13.5	1.7	47	24
O=C(O)c1cccc(O)c1O	6	1.1	-3		
O=c1cc(-c2ccccc2)oc2cc(O)c(O)c(O)c12	37.6	51.7	52		
O=C(O)C1=C[C@@H](O)[C@@H](O)[C@H](O)C1	25.6	12.2	-1		
O=c1cc(-c2ccccc2)oc2cc(O)cc(O)c12	15	4.3	-5.3		
